pKi: −log10 of the molar value.
Legend:
[1] = target: T1, Protein-glutamine gamma-glutamyltransferase (Homo sapiens) (UniProt P21980); assay: Inhibition of human recombinant tissue transglutaminase expressed in Escherichia coli using Cbz-Glu-(gamma-p-nitrophenylester)Gly (AL5) as substrate assessed as substrate hydrolysis by measuring Kinact incubated for 20 mins by colorimetric analysis
T1 sequence (whole entry): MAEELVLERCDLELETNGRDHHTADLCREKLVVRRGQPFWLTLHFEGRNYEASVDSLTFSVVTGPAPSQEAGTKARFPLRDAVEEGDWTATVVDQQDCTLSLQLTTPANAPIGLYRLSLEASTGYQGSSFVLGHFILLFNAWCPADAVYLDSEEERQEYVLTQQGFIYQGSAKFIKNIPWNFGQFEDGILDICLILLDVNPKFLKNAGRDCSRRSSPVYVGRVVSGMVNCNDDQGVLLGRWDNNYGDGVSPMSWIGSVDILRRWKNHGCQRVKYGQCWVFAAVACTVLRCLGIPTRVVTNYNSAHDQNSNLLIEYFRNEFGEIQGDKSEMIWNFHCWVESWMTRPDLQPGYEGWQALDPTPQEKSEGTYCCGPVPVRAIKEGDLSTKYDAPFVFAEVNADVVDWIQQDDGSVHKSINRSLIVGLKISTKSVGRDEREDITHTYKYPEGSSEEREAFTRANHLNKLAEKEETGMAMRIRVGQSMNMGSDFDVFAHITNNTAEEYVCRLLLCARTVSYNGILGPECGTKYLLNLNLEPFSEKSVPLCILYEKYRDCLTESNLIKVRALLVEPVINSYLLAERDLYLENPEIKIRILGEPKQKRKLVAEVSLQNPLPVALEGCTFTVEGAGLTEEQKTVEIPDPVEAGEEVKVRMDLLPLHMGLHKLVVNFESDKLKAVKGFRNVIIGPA

[2] = target: T2, Protein-glutamine gamma-glutamyltransferase (Homo sapiens, UniProt P21980); assay: Irreversible inhibition of human recombinant tissue transglutaminase expressed in Escherichia coli using Cbz-Glu-(gamma-p-nitrophenylester)Gly (AL5) as substrate assessed as substrate hydrolysis by measuring KI incubated for 20 mins by colorimetric analysis
T2 sequence (P21980 whole entry): T1 sequence (whole entry)

[3] = target: T1, Protein-glutamine gamma-glutamyltransferase (Homo sapiens); assay: Irreversible inhibition of human recombinant tissue transglutaminase expressed in Escherichia coli using Cbz-Glu-(gamma-p-nitrophenylester)Gly (AL5) as substrate assessed as substrate hydrolysis by measuring Kinact/Ki ratio incubated for 20 mins by colorimetric analysis
[4] = target: T1, Protein-glutamine gamma-glutamyltransferase (Homo sapiens); assay: Irreversible inhibition of human recombinant tissue transglutaminase expressed in Escherichia coli using Cbz-Glu-(gamma-p-nitrophenylester)Gly (AL5) as substrate assessed as substrate hydrolysis by measuring Kinact/Ki ratio by linear regression analysis
Procedure, shortened: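 For TG2/AL5 under Kitz–Wilson conditions (100 μM AL5, pH 6.9 MOPS, 25 °C, 405 nm), kinact/KI was taken from simple linear regression of kobs against corrected inhibitor concentration at the lowest inhibitor concentrations.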

[5] = target: T1, Protein-glutamine gamma-glutamyltransferase (Homo sapiens); assay: Irreversible inhibition of human TG2 using Cbz-Glu-(gamma-p-nitrophenylester)Gly (AL5) as substrate assessed as substrate hydrolysis by measuring observed binding constant incubated for 20 mins by colorimetric assay
[6] = target: T3, Protein-glutamine gamma-glutamyltransferase K (Homo sapiens) (UniProt P22735); assay: Irreversible inhibition of human TG1 using Cbz-Glu-(gamma-p-nitrophenylester)Gly (AL5) as substrate assessed as substrate hydrolysis by measuring observed binding constant incubated for 100 mins by colorimetric assay
T3 sequence (whole entry): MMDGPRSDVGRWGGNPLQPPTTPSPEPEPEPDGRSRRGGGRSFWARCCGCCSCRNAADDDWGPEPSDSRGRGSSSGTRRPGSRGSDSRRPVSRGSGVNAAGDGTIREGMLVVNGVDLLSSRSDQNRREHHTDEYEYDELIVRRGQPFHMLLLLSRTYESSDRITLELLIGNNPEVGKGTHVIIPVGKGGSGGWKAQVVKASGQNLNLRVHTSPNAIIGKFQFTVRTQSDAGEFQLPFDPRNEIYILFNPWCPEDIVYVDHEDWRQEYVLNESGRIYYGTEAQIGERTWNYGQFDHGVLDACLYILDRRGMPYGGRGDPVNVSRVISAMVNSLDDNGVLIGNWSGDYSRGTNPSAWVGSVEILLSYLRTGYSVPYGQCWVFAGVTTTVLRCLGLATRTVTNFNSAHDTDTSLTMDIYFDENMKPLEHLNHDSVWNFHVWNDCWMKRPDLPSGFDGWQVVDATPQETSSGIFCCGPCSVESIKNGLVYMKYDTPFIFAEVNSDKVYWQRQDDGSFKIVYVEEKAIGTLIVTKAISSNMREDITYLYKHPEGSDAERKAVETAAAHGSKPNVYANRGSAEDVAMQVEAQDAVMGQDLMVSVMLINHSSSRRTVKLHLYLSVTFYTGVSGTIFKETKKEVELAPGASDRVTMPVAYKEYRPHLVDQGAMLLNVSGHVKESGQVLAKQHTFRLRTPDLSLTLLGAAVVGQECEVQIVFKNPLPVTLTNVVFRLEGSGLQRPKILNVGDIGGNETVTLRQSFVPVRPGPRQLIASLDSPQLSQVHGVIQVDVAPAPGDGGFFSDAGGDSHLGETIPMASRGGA

[7] = Metabolic stability in pooled cryopreserved human hepatocytes assessed as half-life at 1 uM measured upto 120 mins by LC-MS/MS analysis; assay type: ADME, cell-based, Hepatocyte
Procedure, shortened: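 Samples were taken at 0, 5, 15, 30, 60 and 120 min, acetonitrile-quenched with internal standard, and analysed by LC-MS/MS. Half-life came from exponential decay of the parent/IS ratio relative to T = 0.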

[8] = Metabolic stability in human whole blood assessed as half-life at 1 to 5 uM measured upto 120 mins by LC-MS/MS analysis; assay type: ADME, tissue-based; conditions: dose 1-5 µM
Procedure, shortened: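 Pooled human whole blood (K3-EDTA) was spiked to 1 or 5 μM compound. Aliquots taken at 0, 15, 30, 60 and 120 min were quenched in acetonitrile with 0.1% formic acid and internal standard, then analysed by LC-MS/MS. Percent parent remaining is the peak-area ratio versus T = 0; half-life comes from an exponential decay fit.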

[9] = GSH reactivity in aqueous buffer assessed as GSH adduct formation by measuring corrected intrinsic second order rate constant (K2 corrected) by HPLC analysis; assay type: physicochemical
Procedure, shortened: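 GSH stock diluted to final 15 mM in aqueous buffer (pH 8.0 used, 7.4 too slow), reaction started with inhibitor at final 0.5 mM, 2% v/v DMSO. Incubated at 22 °C and aliquots taken over at least 5–6 half-lives. HPLC with UV 214/254 nm tracked adduct growth and inhibitor loss, fitted mono-exponentially to give pseudo-first-order kobs. kobs was divided by [thiol] and then by the thiolate fraction (pKa 8.7) to give kcorr2. Run in duplicate.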

[10] = target: T4, Coagulation factor XIII A chain (Homo sapiens) (UniProt P00488); assay: Reversible inhibition of human factor XIIIa using peptidic FRET-quenched probe A101 as substrate by fluorescence based assay relative to control; conditions: concentration not given here
T4 sequence (whole entry): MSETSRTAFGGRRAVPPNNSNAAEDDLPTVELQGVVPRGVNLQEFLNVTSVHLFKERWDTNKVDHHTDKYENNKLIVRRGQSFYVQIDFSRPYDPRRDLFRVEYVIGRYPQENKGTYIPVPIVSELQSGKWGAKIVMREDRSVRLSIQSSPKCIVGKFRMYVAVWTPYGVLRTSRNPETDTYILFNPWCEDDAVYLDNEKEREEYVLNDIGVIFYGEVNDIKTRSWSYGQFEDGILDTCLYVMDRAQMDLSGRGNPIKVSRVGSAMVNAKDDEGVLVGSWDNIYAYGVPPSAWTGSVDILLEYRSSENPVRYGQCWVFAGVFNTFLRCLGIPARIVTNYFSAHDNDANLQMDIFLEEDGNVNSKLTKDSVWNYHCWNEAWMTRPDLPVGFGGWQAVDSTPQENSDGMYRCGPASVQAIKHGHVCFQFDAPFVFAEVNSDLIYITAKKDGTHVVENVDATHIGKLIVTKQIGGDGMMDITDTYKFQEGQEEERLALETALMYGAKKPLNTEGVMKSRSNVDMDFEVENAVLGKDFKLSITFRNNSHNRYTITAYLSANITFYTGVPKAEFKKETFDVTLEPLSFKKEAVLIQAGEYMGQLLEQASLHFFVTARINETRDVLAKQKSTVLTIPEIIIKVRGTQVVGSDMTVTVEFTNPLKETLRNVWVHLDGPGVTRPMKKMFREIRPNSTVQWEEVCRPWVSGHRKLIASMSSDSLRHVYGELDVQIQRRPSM

[11] = Ratio of Kinact/Ki for inhibition of human tissue transglutaminase assessed as substrate hydrolysis to corrected second order rate constant (K2 corrected) for GSH reactivity in aqueous buffer assessed as GSH adduct formation; assay type: physicochemical
[12] = target: T2, Protein-glutamine gamma-glutamyltransferase; assay: Reversible inhibition of human recombinant tissue transglutaminase expressed in Escherichia coli using Cbz-Glu-(gamma-p-nitrophenylester)Gly (AL5) as substrate assessed as substrate hydrolysis by measuring Ki incubated for 20 mins by colorimetric analysis
Procedure, shortened: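 For TG2 reversible inhibition, the same AL5 colorimetric assay (MOPS pH 6.9, 7.5 mM CaCl2, 0.25 μM TG2, 405 nm) was run at 100 and 50 μM AL5. Initial rates were taken over the first 10% conversion of the uninhibited control, and 1/v0 was plotted against [I] in a Dixon plot; Ki came from the intersection of the lines.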

Compound | Kinact [1] [min⁻¹] | pKi [2] | Ratio [3] | Ratio [4] | K [5] [min⁻¹] | K [6] [min⁻¹] | half-life at 1 µM [7] [h] | half-life at up to 5 µM [8] [h] | K [9] | inhibition [10] [%] | Ratio [11] | pKi [12]
C=C(Br)C(=O)NCC(=O)N1CCN(C(=O)C23CC4CC(CC(C4)C2)C3)CC1 | 4.69 | 5.71 | 2410 10^3/M/min | 2320 10^3/M/min | 0.497 | 0.018 | – | – | – | – | – | –
C[S+]([O-])CCCCN=C=S (configuration not stated) [SULFORAPHANE] | 0.27 | 3.44 | – | – | – | – | – | – | – | – | – | –
[N-]=[N+]=CC(=O)NCC(=O)N1CCN(C(=O)C23CC4CC(CC(C4)C2)C3)CC1 | 2.82 | 4.58 | 107 10^3/M/min | 95 10^3/M/min | – | – | – | – | – | – | – | –
O=C(CN=C=S)N1CCN(C(=O)C23CC4CC(CC(C4)C2)C3)CC1 | 0.23 | 5.05 | 26.3 10^3/M/min | 17.7 10^3/M/min | – | – | – | – | – | – | – | –
C=C(Cl)C(=O)NCC(=O)N1CCN(C(=O)C23CC4CC(CC(C4)C2)C3)CC1 | 7.28 | 5.63 | 3130 10^3/M/min | 3140 10^3/M/min | 0.509 | 0.022 | 1.53 | 0.533 | 59.387 10^-3/M/min | 76 | 0.053 | –
C/C=C/C(=O)NCC(=O)N1CCN(C(=O)C23CC4CC(CC(C4)C2)C3)CC1 | – | 4.21 | 8.3 10^3/M/min | 6.7 10^3/M/min | – | – | – | – | – | – | – | –
C=C(F)C(=O)NCC(=O)N1CCN(C(=O)C23CC4CC(CC(C4)C2)C3)CC1 | 1.17 | 4.42 | 30.4 10^3/M/min | 28.5 10^3/M/min | – | – | – | – | – | – | – | –
CC(=O)C(=O)NCC(=O)N1CCN(C(=O)C23CC4CC(CC(C4)C2)C3)CC1 | – | – | – | – | – | – | – | – | – | – | – | 3.81
C=C(C(=O)NCC(=O)N1CCN(C(=O)C23CC4CC(CC(C4)C2)C3)CC1)C(F)(F)F | 5.22 | 4.51 | 171 10^3/M/min | 209 10^3/M/min | – | – | – | – | – | – | – | –
C#CC(=O)NCC(=O)N1CCN(C(=O)C23CC4CC(CC(C4)C2)C3)CC1 | 6.83 | 4.15 | 97.5 10^3/M/min | 87.7 10^3/M/min | – | – | – | – | – | – | – | –
O=C(NCC(=O)N1CCN(C(=O)C23CC4CC(CC(C4)C2)C3)CC1)C(F)Cl (configuration not stated) | 1.57 | 4.05 | 17.8 10^3/M/min | 16 10^3/M/min | – | – | – | – | – | – | – | –

Source: ChEMBL document CHEMBL5230175, “The war on hTG2: warhead optimization in small molecule human tissue transglutaminase inhibitors” (RSC Med Chem, 2023)
